High-throughput results: PubChem, several laboratories
Most compounds without a hit are left out; they make up all but 2.4% or so of the library.
Neddylation inh: inhibitors of cullin neddylation, primary screen, biochemical, TR-FRET, uHTS, NAE and Ubc12; inhibition, % at 25 µM; 360,000 tested, 0.58% active; AID 651699, 2012; in the data active means inhibition above about 36%
Target sequence (P61081 whole entry, looked up): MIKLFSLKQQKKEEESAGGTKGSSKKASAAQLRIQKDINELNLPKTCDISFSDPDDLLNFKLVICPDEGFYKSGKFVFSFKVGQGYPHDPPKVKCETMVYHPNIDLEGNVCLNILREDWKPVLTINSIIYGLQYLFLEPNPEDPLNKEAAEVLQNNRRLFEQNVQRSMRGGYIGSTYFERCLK
Target sequence (Q13564 whole entry, looked up): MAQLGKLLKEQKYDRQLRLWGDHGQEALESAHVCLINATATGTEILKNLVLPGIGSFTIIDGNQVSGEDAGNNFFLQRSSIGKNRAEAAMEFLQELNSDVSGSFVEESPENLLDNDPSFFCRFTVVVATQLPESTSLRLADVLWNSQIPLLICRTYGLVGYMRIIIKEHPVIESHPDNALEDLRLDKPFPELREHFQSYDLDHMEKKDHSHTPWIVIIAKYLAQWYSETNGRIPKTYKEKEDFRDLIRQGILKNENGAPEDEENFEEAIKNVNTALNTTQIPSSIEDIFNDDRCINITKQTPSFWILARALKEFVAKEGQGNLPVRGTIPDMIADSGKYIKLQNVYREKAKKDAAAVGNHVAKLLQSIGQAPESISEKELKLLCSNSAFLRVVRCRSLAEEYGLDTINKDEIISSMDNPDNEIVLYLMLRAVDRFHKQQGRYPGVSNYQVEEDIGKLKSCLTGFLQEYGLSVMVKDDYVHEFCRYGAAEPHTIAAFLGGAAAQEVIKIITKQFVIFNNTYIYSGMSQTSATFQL
Rin1 Abl inh: inhibitors of Rin1-Abl protein binding, primary screen, biochemical, TR-FRET | Tyrosine-protein kinase ABL1 (Homo sapiens) + Ras and Rab interactor 1 (Homo sapiens), … | inhibition, % at 7.35 µM | 360,000 tested, 0.4% active | AID 588664, 2011; in the data active means inhibition above about 5%, passing the limit was not always enough
CSN deneddyl inh: inhibitors of CSN-mediated cullin deneddylation, primary screen, biochemical, fluorescence polarization, uHTS | 360,000 tested, 0.38% active | COP9 signalosome complex subunit 5 (Homo sapiens), Q92905 | inhibition, % at 12.5 µM | AID 651999, 2013 | Purified CSN, SCF-Nedd8-OG deneddylation;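 active means pattern-corrected inhibition above about 35%, with an unprinted fluorescence ratio check between 0.5 and 1.5, limit read from the data, passing the limit was not always enough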;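 further: 0% = enzyme with substrate and 100% = substrate without enzyme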
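test system = HEK293T-derived human Csn5 enzyme | amount = 0.24 nM Csn5 enzyme, final concentration | medium = Tris/NaCl/DTT buffer, pH 7.5 | schedule = 90 min reaction at room temperature | signal = FP | evaluation = inhibition of Csn5 cleavage, % | compound dosing = single dose of 12.5 µM compound with 0.25% DMSO | probe or stimulus = 10 nM SCFSkp2-Nedd8OG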
HNF4A DNA FP: change in binding of human HNF4A to DNA, primary screen, biochemical, fluorescence polarization, FITC-DNA. Hepatocyte nuclear factor 4-alpha (Homo sapiens), P41235. 1 h. activity change, % at 10 µM. 360,000 tested, 0.3% active. AID 1224865, 2016; in the data active means activity change above about 30%, passing the limit was not always enough
Rpn11 inh: Rpn11 (PSMD14) deubiquitinase inhibitors, primary screen, biochemical, fluorescence polarization, uHTS; inhibition, % at 20 µM; 360,000 tested, 0.59% active; human 26S proteasome, Ub4-pepOG fluorescence polarization; 20S core pre-blocked with epoxomicin; 26S proteasome non-ATPase regulatory subunit 14 (Homo sapiens), O00487;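 active means inhibition at 20 µM, scaled to each plate's controls, above about 33%, limit read from the data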
TPT1 inhibitor: Candida albicans TPT1 enzyme inhibitors, primary screen, biochemical, fluorescence polarization; recombinant caTPT1, FP RNA substrate dephosphorylation; inhibition, % at 5 µM; 300,000 tested, 0.81% active; AID 1962, 2009;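 active means inhibition above the mean of all tested compounds plus 3 SD, set per screening campaign, cut at about 24% in these data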;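 further: plate controls were DMSO alone for no effect and ferristatin control at 100 nM for full effect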
Neddyl inh conf: blockade of NEDD8 conjugation to cullin – biochemical, TR-FRET, single concentration, confirmation; shares compounds with Neddylation inh; calls only at 25 µM; TR-FRET cullin neddylation biochemical assay; 1,800 tested, 13% active; in the data active means inhibition above about 40%;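 further: neddylation substrate is the cullin 1 ring ligase complex with SKP2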
* marks the source's active call; other numbers are inactive results; i = inactive; nt = no result shown; + = active, no number.

SMILES | Neddylation inh | Rin1 Abl inh | CSN deneddyl inh | HNF4A DNA FP | Rpn11 inh | TPT1 inhibitor | Neddyl inh conf
CN(C)N1C(=O)c2c(Cl)c(Cl)c(Cl)c(Cl)c2C1=O | -24 | 3 | 2 | 0 | 0 | nt | nt
CCOc1ccc(/C=C/C(O)=C2/C(=O)N(C)C3(C)CC2c2ccccc2O3)cc1OC (stereo not drawn) | nt | 0 | 5 | -1 | -2 | 3 | nt
N=c1c(C(=O)NCCN2CCOCC2)cc2c(=O)n3ccccc3nc2n1Cc1ccc(F)cc1 | 73* | -3 | -7 | 0 | -1 | 4 | nt
CCCN(CCC)CCCNC(=O)c1cn(CCOC)c(=O)c2c1c1ccccc1n2C | 38* | -3 | 5 | 3 | -1 | -3 | i
Cc1sc2ncn(CC(=O)NCCCC(=O)N3CCN(c4ccccc4)CC3)c(=O)c2c1C | -3 | 5 | 76* | 0 | 3 | 2 | nt
CC(=O)Nc1ccc(S(=O)(=O)N2CCN(S(=O)(=O)c3ccc(F)c(F)c3F)CC2)cc1 | 1 | 1 | -1 | 0 | 2 | -2 | nt
Nc1ccc(C(=O)N/N=C/c2cn(Cc3ccccc3)c3ccccc23)cc1 | 41* | 1 | 0 | 2 | 2 | nt | i
CC(=O)c1ccc(NC2=C(N3CCOCC3)C(=O)c3ccccc3C2=O)cc1 | -19 | 5 | 11 | -1 | 5 | -1 | nt
CN(Cc1ccccc1)C(=O)c1ccccc1Br | 2 | 1 | 0 | -1 | -5 | -6 | nt
Nc1c(Cl)cc(Cl)cc1C(=O)OCC(=O)N1CCCC1=O | 47* | 1 | -5 | -4 | -3 | -1 | i
O=C(NCc1ccccc1)C1Cc2c(-c3cccc(F)c3)ccnc2O1 (stereo not drawn) | 0 | 0 | 3 | -4 | 4 | nt | nt
COc1ccc(-c2nc(SCC(=O)Nc3nccs3)c(-c3ccc(Cl)cc3)[nH]2)cc1 | 10 | -2 | -7 | -1 | 4 | 3 | nt
C#Cc1ccc([C@@H]2C=C(C(=O)NC3CC3)O[C@H](OCCCCO)C2)cc1 | -9 | 4 | -4 | 4 | 8 | 6 | nt
O=c1c2c(nc3c(-c4cccc(Br)c4)c[nH]n13)CCCC2 | 46* | -4 | -4 | 1 | -4 | 1 | i
O=C1c2ccccc2-c2n[nH]c3cccc1c23 | 42* | -8 | -16 | -54 | -88 | nt | nt
Cc1cccc(C(=O)OCC(=O)NCc2cccs2)c1 | 0 | 3 | -1 | -3 | 8 | -1 | nt
C[C@@H]1CN(c2c(F)c(F)c3c(=O)c(C(=O)O)cn(C4CC4)c3c2F)C[C@H](C)N1 | 46* | 3 | -1 | -1 | 1 | nt | nt
Nc1ccc(N)c(C(=O)O)c1 | 23 | 13* | 17 | -54 | -28 | -8 | nt
CCc1ccc2c(c1)C(=O)C[C@]1(CCC[C@H](C)C1)O2 | 26* | -2 | 1 | 1 | 0 | 2 | i
O=C(N/N=C/c1c[nH]c2ccccc12)c1cc(Cl)ccc1O | 50* | 3 | 4 | 0 | -6 | 1 | i
CC(=O)C1=C(C)NC(SCC(=O)c2cc(Cl)ccc2Cl)=C(C#N)C1c1ccco1 (stereo not drawn) | 31 | -1 | 8 | 10 | 47* | 16 | nt
O=C(N/N=C/c1ccc([N+](=O)[O-])o1)c1ccncc1 | 43* | -4 | 4 | -4 | -1 | 4 | i
CC(C)(C)NC(=O)Cn1c(SCC(=O)N2CCCCCC2)nc2ccccc21 | -2 | -1 | -4 | 32* | -8 | -2 | nt
CC(C)Nc1ncnc2c1ncn2[C@H]1CN(Cc2cccnc2)C[C@@H](CO)O1 | -2 | 1 | 3 | 1 | -9 | nt | nt
COc1cc([N+](=O)[O-])cc(/C=N/NC(=O)c2cc(C)nc3ccccc23)c1O | -44 | -4 | 8 | 4 | 25 | 18 | nt
SMILES | Neddylation inh | Rin1 Abl inh | CSN deneddyl inh | HNF4A DNA FP | Rpn11 inh | TPT1 inhibitor | Neddyl inh conf
CCOc1ccccc1NC(=O)CSc1nnnn1C1CCCC1 | -10 | 2 | -4 | 0 | 4 | 0 | nt
O=C(NNC1=Nc2ccccc2SC1)c1cccc([N+](=O)[O-])c1 | 43* | -1 | -7 | 3 | 4 | -4 | i
O=C(CN1C(=O)/C(=C\C=C\c2ccccc2)SC1=S)Nc1ccc(F)cc1 | 0 | 0 | 2 | 17 | 40 | 12 | nt
CCOc1ncccc1C(=O)N1CCN(c2ccc(C(F)(F)F)cn2)CC1 | 15 | -1 | -16 | 91* | -17 | -1 | nt
COc1ccc(C(=O)NC2CC3CCCC(C2)N3Cc2ccccc2)c(OC)c1 (stereo not drawn) | 42* | -1 | -7 | -1 | -3 | -1 | i
Clc1ccc(-c2nc(N3CCOCC3)nc3ccccc23)cc1 | 44* | -3 | -5 | 3 | 1 | 0 | nt
CC(=O)c1ccc(NC(=O)c2cccc(N3C(=O)c4ccccc4C3=O)c2)cc1 | 8 | 0 | 132 | 165 | 59* | 1 | nt
Cc1ccc(S(=O)(=O)N(C)C)cc1NC(=O)COC(=O)/C(=C/c1ccc(F)cc1)c1cccs1 | 4 | -1 | 7 | 0 | 20 | 2 | nt
O=C(COC(=O)c1cccc(S(=O)(=O)NCc2ccccc2)c1)NCC1CCCO1 (stereo not drawn) | 1 | -1 | 1 | 1 | -5 | -2 | nt
Oc1ccccc1N=Cc1sc2ccccc2c1Cl | -24 | -2 | -17 | -1 | 4 | 5 | nt
Nn1c(SCC(=O)Nc2ccccc2Br)nnc1-c1ccco1 | 6 | 1 | 3 | 0 | 4 | 2 | nt
O=C(NCc1ccccc1Cl)c1ccc2sc([C@@H]3O[C@H](CO)[C@H](O)[C@H](O)[C@H]3O)nc2c1 | -3 | -6 | -4 | 1 | 9 | nt | nt
CN1CCc2c(sc(NC(=O)Cc3ccccc3)c2C(N)=O)C1 | 13 | -1 | 4 | -1 | 0 | 1 | nt
Cc1ccc(NC(=O)C(C)SCc2nc3sc(C)c(C)c3c(=O)[nH]2)nc1 (stereo not drawn) | 29 | -1 | 7 | 6 | 18 | 8 | nt
Cc1ccc(CONC(=O)c2ccc(C)cc2)cc1 | 6 | 1 | -1 | 4 | 0 | nt | nt
